Assay results as given in ChEMBL document CHEMBL1914423, “New imidazo[2,1-b]thiazole derivatives: synthesis, in vitro anticancer evaluation, and in silico studies” (Eur J Med Chem, 2011).

What was measured:
Assay type in all cases: functional
UO-31 = assay: Anticancer activity against human UO31 cells assessed as cell growth at 10^-5 M after 48 hrs by SRB assay; settings: UO-31, 48 h, read-out: Activity
In short: (§1)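 NCI-60 single-dose screen: cells in RPMI 1640 with 5% FBS and 2 mM L-glutamine, plated at 5000–40,000 cells/well by doubling time, and preincubated 24 h at 37 °C. Compound given at one concentration from DMSO stock. Cells TCA-fixed and SRB-stained, absorbance at 515 nm. Percent growth relative to time-zero and untreated controls; inhibition % = 100 − growth %.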

NCI-H460 = assay: Anticancer activity against human NCI-H460 cells assessed as cell growth at 10^-5 M after 48 hrs by SRB assay; settings: NCI-H460, 48 h, read-out: Activity
Malme-3M = assay: Anticancer activity against human MALME-3M cells assessed as cell growth at 10^-5 M after 48 hrs by SRB assay; settings: read-out: Activity
In short: (§2)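 NCI-60 single-dose screen at one concentration. Cells grown in RPMI 1640 with 5% FBS and 2 mM L-glutamine, plated at 5000–40,000 cells/well, and pre-incubated 24 h at 37 °C in 5% CO2 before DMSO-dissolved drug was added. Cells fixed with TCA, SRB-stained, absorbance read at 515 nm. Percent growth calculated against time-zero and untreated control plates.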

K562 = assay: Anticancer activity against human K562 cells assessed as cell growth at 10^-5 M after 48 hrs by SRB assay; settings: K562, 48 h, read-out: Activity; in short: as §2
U-251 = assay: Anticancer activity against human U251 cells assessed as cell growth at 10^-5 M after 48 hrs by SRB assay; settings: U-251, 48 h, read-out: Activity; in short: as §1
OVCAR-3 = assay: Anticancer activity against human OVCAR3 cells assessed as cell growth at 10^-5 M after 48 hrs by SRB assay; settings: OVCAR-3, 48 h, read-out: Activity
HOP-92 = assay: Anticancer activity against human HOP92 cells assessed as cell growth at 10^-5 M after 48 hrs by SRB assay; settings: HOP-92, 48 h, read-out: Activity; in short: as §2
MCF7 = assay: Anticancer activity against human MCF7 cells assessed as cell growth at 10^-5 M after 48 hrs by SRB assay; settings: MCF7, 48 h, read-out: Activity; in short: as §2
786-0 = assay: Anticancer activity against human 786-0 cells assessed as cell growth at 10^-5 M after 48 hrs by SRB assay; settings: 786-0, 48 h, read-out: Activity; in short: as §2
MOLT-4 = assay: Anticancer activity against human MOLT4 cells assessed as cell growth at 10^-5 M after 48 hrs by SRB assay; settings: MOLT-4, 48 h, read-out: Activity
ACHN = assay: Anticancer activity against human ACHN cells assessed as cell growth at 10^-5 M after 48 hrs by SRB assay; settings: read-out: Activity; in short: as §2
OVCAR-8 = assay: Anticancer activity against human OVCAR8 cells assessed as cell growth at 10^-5 M after 48 hrs by SRB assay; settings: OVCAR-8, 48 h, read-out: Activity
M14 = assay: Anticancer activity against human M14 cells assessed as cell growth at 10^-5 M after 48 hrs by SRB assay; settings: M14, 48 h, read-out: Activity; in short: as §2
PC-3 = assay: Anticancer activity against human PC3 cells assessed as cell growth at 10^-5 M after 48 hrs by SRB assay; settings: PC-3, 48 h, read-out: Activity
MDA-MB-468 = assay: Anticancer activity against human MDA-MB-468 cells assessed as cell growth at 10^-5 M after 48 hrs by SRB assay; settings: MDA-MB-468, 48 h, read-out: Activity
NCI-H522 = assay: Anticancer activity against human NCI-H522 cells assessed as cell growth at 10^-5 M after 48 hrs by SRB assay; settings: NCI-H522, 48 h, read-out: Activity
NCI-H23 = assay: Anticancer activity against human NCI-H23 cells assessed as cell growth at 10^-5 M after 48 hrs by SRB assay; settings: NCI-H23, 48 h, read-out: Activity
SF-295 = assay: Anticancer activity against human SF295 cells assessed as cell growth at 10^-5 M after 48 hrs by SRB assay; settings: SF-295, 48 h, read-out: Activity
SK-MEL-28 = assay: Anticancer activity against human SK-MEL-28 cells assessed as cell growth at 10^-5 M after 48 hrs by SRB assay; settings: SK-MEL-28, 48 h, read-out: Activity
IGROV-1 = assay: Anticancer activity against human IGROV1 cells assessed as cell growth at 10^-5 M after 48 hrs by SRB assay; settings: IGROV-1, 48 h, read-out: Activity; in short: as §2
HCT-116 = assay: Anticancer activity against human HCT116 cells assessed as cell growth at 10^-5 M after 48 hrs by SRB assay; settings: HCT-116, 48 h, read-out: Activity; in short: as §2
T47D = assay: Anticancer activity against human T47D cells assessed as cell growth at 10^-5 M after 48 hrs by SRB assay; settings: read-out: Activity; in short: as §1
CCRF-CEM = assay: Anticancer activity against human CCRF-CEM cells assessed as cell growth at 10^-5 M after 48 hrs by SRB assay; settings: read-out: Activity; in short: as §2
RPMI-8226 = assay: Anticancer activity against human RPMI8226 cells assessed as cell growth at 10^-5 M after 48 hrs by SRB assay; settings: RPMI-8226, 48 h, read-out: Activity
SK-OV-3 = assay: Anticancer activity against human SKOV3 cells assessed as cell growth at 10^-5 M after 48 hrs by SRB assay; settings: SK-OV-3, 48 h, read-out: Activity
NCI-H322M = assay: Anticancer activity against human NCI-H322M cells assessed as cell growth at 10^-5 M after 48 hrs by SRB assay; settings: read-out: Activity
HCT-15 = assay: Anticancer activity against human HCT15 cells assessed as cell growth at 10^-5 M after 48 hrs by SRB assay; settings: HCT-15, 48 h, read-out: Activity; in short: as §2
NCI-H226 = assay: Anticancer activity against human NCI-H226 cells assessed as cell growth at 10^-5 M after 48 hrs by SRB assay; settings: NCI-H226, 48 h, read-out: Activity
KM12 = assay: Anticancer activity against human KM12 cells assessed as cell growth at 10^-5 M after 48 hrs by SRB assay; settings: KM12, 48 h, read-out: Activity; in short: as §2
SK-MEL-5 = assay: Anticancer activity against human SK-MEL-5 cells assessed as cell growth at 10^-5 M after 48 hrs by SRB assay; settings: SK-MEL-5, 48 h, read-out: Activity
MDA-MB-231 = assay: Anticancer activity against human MDA-MB-231 cells assessed as cell growth at 10^-5 M after 48 hrs by SRB assay; settings: MDA-MB-231, 48 h, read-out: Activity; in short: as §2
SN12C = assay: Anticancer activity against human SN12C cells assessed as cell growth at 10^-5 M after 48 hrs by SRB assay; settings: read-out: Activity

Row | SMILES | growth at 10 µM (UO-31) [%] | growth at 10 µM (NCI-H460) [%] | growth at 10 µM (Malme-3M) [%] | growth at 10 µM (K562) [%] | growth at 10 µM (U-251) [%] | growth at 10 µM (OVCAR-3) [%] | growth at 10 µM (HOP-92) [%] | growth at 10 µM (MCF7) [%] | growth at 10 µM (786-0) [%] | growth at 10 µM (MOLT-4) [%] | growth at 10 µM (ACHN) [%] | growth at 10 µM (OVCAR-8) [%] | growth at 10 µM (M14) [%] | growth at 10 µM (PC-3) [%] | growth at 10 µM (MDA-MB-468) [%] | growth at 10 µM (NCI-H522) [%] | growth at 10 µM (NCI-H23) [%] | growth at 10 µM (SF-295) [%] | growth at 10 µM (SK-MEL-28) [%] | growth at 10 µM (IGROV-1) [%] | further results
1 | O=C(NCCNc1nccc(-c2c(-c3cccc(O)c3)nc3sccn23)n1)Nc1cc(C(F)(F)F)cc(C(F)(F)F)c1 | 73.1 | 51.8 | 60.5 | 72.7 | 77 | 82.2 | 74.4 | 67.5 | 82 | 60.2 | 65.9 | 52.8 | 21.4 | 51.2 | 57.8 | 69.5 | 90.9 | 66.8 | 68.8 | 65.2 | growth at 10 µM (HCT-116): 66.3%; growth at 10 µM (T47D): 72%; growth at 10 µM (CCRF-CEM): 39.1%; growth at 10 µM (RPMI-8226): 45.7%; growth at 10 µM (SK-OV-3): 89.3%; growth at 10 µM (NCI-H322M): 87%; growth at 10 µM (HCT-15): 79.2%; growth at 10 µM (NCI-H226): 101%; growth at 10 µM (KM12): 43.1%; growth at 10 µM (SK-MEL-5): 59.7%; growth at 10 µM (MDA-MB-231): 41.4%; growth at 10 µM (SN12C): 82.8%
2 | O=C(NCCNc1nccc(-c2c(-c3cccc(O)c3)nc3sccn23)n1)c1ccccc1 | 87.7 | 42.4 | 9.31 | 62.8 | 61.9 | 92.3 | 58.6 | 38.1 | 66.5 | 67.1 | 60.5 | 66.6 | 15.3 | 68.5 | 54.7 | 72.7 | 82.6 | 67.4 | 37.8 | 57.4 | growth at 10 µM (HCT-116): 42.5%; growth at 10 µM (T47D): 58.6%; growth at 10 µM (CCRF-CEM): 47.3%; growth at 10 µM (RPMI-8226): 76.8%; growth at 10 µM (SK-OV-3): 65.1%; growth at 10 µM (NCI-H322M): 101%; growth at 10 µM (HCT-15): 88.4%; growth at 10 µM (NCI-H226): 54.5%; growth at 10 µM (KM12): 75.9%; growth at 10 µM (SK-MEL-5): 40.2%; growth at 10 µM (MDA-MB-231): 80%; growth at 10 µM (SN12C): 66.4%
3 | COc1cccc(-c2nc3sccn3c2-c2ccnc(NCCNC(=O)c3cccc(C(F)(F)F)c3)n2)c1 | 39.5 | 74.3 | 50.8 | 48.1 | 74.5 | 76 | 106 | 78.8 | 76 | 48 | 49.5 | 40.5 | 46.5 | 55 | 71.1 | 48.8 | 70.7 | 54.2 | 75.9 | 53.4 | growth at 10 µM (HCT-116): 56.9%; growth at 10 µM (T47D): 46.7%; growth at 10 µM (CCRF-CEM): 39.3%; growth at 10 µM (RPMI-8226): 25.8%; growth at 10 µM (SK-OV-3): 81.1%; growth at 10 µM (NCI-H322M): 102%; growth at 10 µM (HCT-15): 55.8%; growth at 10 µM (NCI-H226): 87.5%; growth at 10 µM (KM12): 58.6%; growth at 10 µM (SK-MEL-5): 48.4%; growth at 10 µM (MDA-MB-231): 77.6%; growth at 10 µM (SN12C): 65.2%
4 | O=C(NCCNc1nccc(-c2c(-c3cccc(O)c3)nc3sccn23)n1)c1cc(C(F)(F)F)cc(C(F)(F)F)c1 | 94.6 | 107 | 27 | 96.2 | 105 | 108 | 77.1 | 96.3 | 101 | 87.7 | 88.3 | 102 | 38.2 | 82.8 | 101 | 97.6 | 119 | 97.1 | 61.8 | 93 | growth at 10 µM (HCT-116): 102%; growth at 10 µM (T47D): 88.5%; growth at 10 µM (CCRF-CEM): 84.7%; growth at 10 µM (RPMI-8226): 91%; growth at 10 µM (SK-OV-3): 96.3%; growth at 10 µM (NCI-H322M): 122%; growth at 10 µM (HCT-15): 96.6%; growth at 10 µM (NCI-H226): 116%; growth at 10 µM (KM12): 103%; growth at 10 µM (SK-MEL-5): 81.6%; growth at 10 µM (MDA-MB-231): 101%; growth at 10 µM (SN12C): 102%
